Where only a bound is given, the exact number is not on record here.

Series [1] in a line: Inhibition of MERS-CoV 3CLpro using FAM-SAVLQ as substrate preincubated with enzyme for 1 hr followed by susbtrate addition and measured after 1 hr by FRET assay. Further details: species or system Middle East respiratory syndrome-related coronavirus.
Series [2] in a line: Cytotoxicity against human HEK293T cells assessed as reduction in cell viability incubated for 72 hrs by CytoTox 96 nonradioactive assay. The class given is toxicity, cell-based, HEK-293T.
The target in series [3] is Replicase polyprotein 1ab (Severe acute respiratory syndrome coronavirus 2, UniProt P0DTD1). Kind of series: Inhibition of N-terminal His6-tagged full length SARS-CoV-2 3CLpro using FAM-SAVLQ as substrate preincubated with enzyme for 1 hr followed by susbtrate addition and measured after 1 hr by FRET assay.
In another series the test system is SARS-CoV-2. In words: Antiviral activity against SARS-CoV-2 Wuhan-HU-1 infected in HEK293T cells assessed as inhibition of viral replication incubated for 30 hrs by luciferase reporter gene assay. It is filed as functional, organism-based. To be noted: Severe acute respiratory syndrome coronavirus 2, Wuhan-HU-1, HEK-293T. In a few lines: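 This is a non-infectious Wuhan-Hu-1 replicon system, not infectious virus. Replicon RNA was electroporated into 293T cells, which were then incubated for 30 h with compound at 2, 0.5, 0.1 and 0.02 µM or with 0.1% DMSO. Read-out was luciferase activity. Values are mean ± SD.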

Series [4] in a line: Safety index, ratio of CC50 for cytotoxicity against human HEK293T cells to EC50 for antiviral activity against SARS-CoV-2 Wuhan-HU-1 infected in HEK293T cells. The class given is toxicity, cell-based. The note with it: read-out: Ratio CC50/EC50. In a few lines:
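In vitro safety index was calculated as the 293T CC50 divided by the SARS-CoV-2 replicon EC50.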

As to `CC(C)C[C@H](NC(=O)OCC(C)(C)Sc1nc2ccccc2[nH]1)C(=O)N[C@H](C=O)C[C@@H]1CCNC1=O`, the IC50 in series [1] came out at 120 nM; in series [3] it was 300 nM. In series [2], the CC50 at 72 h is over 50000 nM.

With `CC(C)C[C@H](NC(=O)OCC(C)(C)[S+]([O-])c1ccccc1)C(=O)N[C@H](C=O)C[C@@H]1CCNC1=O` (mixture of isomers), the figures for the IC50 in series [1] and in series [3] were 190 nM and 330 nM, respectively. The CC50 at 72 h in series [2] was over 50000 nM.

With `CC(C)C[C@H](NC(=O)OCCSc1ccccc1)C(=O)N[C@@H](C[C@@H]1CCNC1=O)C(O)S(=O)(=O)O` (stereo not given in full), the values for the IC50 in series [1] and in series [3] were 140 nM and 310 nM, respectively. In addition, the cytotoxic concentration (CC50) at 72 h in series [2] was over 50000 nM.

Turning to `CC(C)C[C@H](NC(=O)OCC(C)(C)Oc1ccc(Cl)cc1)C(=O)N[C@@H](C[C@@H]1CCNC1=O)C(O)S(=O)(=O)O` (stereo not given in full), the IC50 in series [1] amounted to 110 nM; in series [3], 340 nM. In addition, the CC50 at 72 h in series [2] is over 50000 nM.

Regarding `CC(C)C[C@H](NC(=O)OCC(C)(C)Sc1cccc(F)c1)C(=O)N[C@@H](C[C@@H]1CCNC1=O)C(O)S(=O)(=O)O` (stereo not given in full), in series [2], the CC50 at 72 h is over 50000 nM. The concentration giving a half-maximal response (EC50) in the series on SARS-CoV-2 came to 10 nM. Moreover, the selectivity ratio in series [4] turned out to be 3330. Besides, the IC50 in series [3] was 130 nM.

With `CC(C)C[C@H](NC(=O)OCCSc1ccccc1)C(=O)N[C@H](C=O)C[C@@H]1CCNC1=O`, the IC50 was 140 nM in series [1] and 320 nM in series [3]. Further, in series [2], the CC50 at 72 h was over 50000 nM.

In the case of `CC(C)C[C@H](NC(=O)OCC(C)(O)c1cccc(Cl)c1)C(=O)N[C@@H](C[C@@H]1CCNC1=O)C(O)S(=O)(=O)O` (mixture of isomers), the IC50 in series [1] came out at 100 nM; in series [3], 320 nM. Further, the half-maximal cytotoxic concentration (CC50) at 72 h in series [2] was over 50000 nM. Moreover, in the series on SARS-CoV-2, the concentration giving a half-maximal response (EC50) was 25 nM.

As for `CC(C)C[C@H](NC(=O)OCC(C)(C)Oc1ccc(Cl)cc1)C(=O)N[C@H](C=O)C[C@@H]1CCNC1=O`, the half-inhibitory concentration (IC50) in series [1] was 20 nM; in series [3], 460 nM. The CC50 at 72 h in series [2] is over 50000 nM.

As to `CC(C)C[C@H](NC(=O)OCC(C)(O)c1cccc(Cl)c1)C(=O)N[C@H](C=O)C[C@@H]1CCNC1=O` (mixture of isomers), the 50% inhibitory concentration (IC50) in series [1] was determined as 120 nM; in series [3], 290 nM. In addition, in series [2], the CC50 at 72 h was over 50000 nM. The 50% effective concentration (EC50) with SARS-CoV-2 turned out to be 25 nM.

Take `CC(C)C[C@H](NC(=O)OCC(C)(C)Oc1cccc(F)c1)C(=O)N[C@@H](C[C@@H]1CCNC1=O)C(O)S(=O)(=O)O` (stereo not given in full): the results for the concentration for half-maximal inhibition (IC50) in series [1] and in series [3] were 40 nM and 120 nM, respectively. In addition, the 50% cytotoxic concentration (CC50) at 72 h in series [2] is over 50000 nM.

As to `CC(C)C[C@H](NC(=O)OCC(C)(C)[S+]([O-])c1ccccc1)C(=O)N[C@@H](C[C@@H]1CCNC1=O)C(O)S(=O)(=O)O` (mixture of isomers), the IC50 in series [1] was 250 nM; in series [3] it was 350 nM. For the same molecule, in series [2], the CC50 at 72 h was over 50000 nM.

With `[2H]C([2H])(OC(=O)N[C@@H](CC(C)C)C(=O)N[C@@H](C[C@@H]1CCNC1=O)C(O)S(=O)(=O)[O-])C(C)(C)Oc1cccc(Cl)c1.[Na+]` (stereo not given in full), the IC50 in series [1] is 70 nM; in series [3], 280 nM. Further, the CC50 at 72 h in series [2] was over 50000 nM.

For the molecule `CC(C)C[C@H](NC(=O)OCC(C)(C)Sc1cccc(F)c1)C(=O)N[C@H](C=O)C[C@@H]1CCNC1=O`, the figures for the half-maximal inhibitory concentration (IC50) in series [1] and in series [3] were 100 nM and 140 nM, respectively. In series [2], the 50% cytotoxic concentration (CC50) at 72 h was over 50000 nM. The half-maximal effective concentration (EC50) in the series on SARS-CoV-2 is 9 nM. Besides, the selectivity ratio in series [4] was found to be 3330.

On to `CC(C)C[C@H](NC(=O)OCC(C)(C)Sc1cccc(Cl)c1)C(=O)N[C@@H](C[C@@H]1CCNC1=O)C(O)S(=O)(=O)O` (stereo not given in full), for which the IC50 in series [1] amounted to 100 nM; in series [3] it was 170 nM. Moreover, in series [2], the CC50 at 72 h is over 50000 nM. Further, the 50% effective concentration (EC50) in the series on SARS-CoV-2 worked out at 11 nM. Further, the selectivity ratio in series [4] worked out at 3330.

For `CC(C)C[C@H](NC(=O)OCc1ccccc1)C(=O)N[C@@H](C[C@@H]1CCNC1=O)C(O)S(=O)(=O)O` (stereo not given in full), in the series with SARS-CoV-2, the EC50 came to 27 nM.

`CC(C)C[C@H](NC(=O)OCC(C)(C)Sc1nc2ccccc2[nH]1)C(=O)N[C@@H](C[C@@H]1CCNC1=O)C(O)S(=O)(=O)O` (stereo not given in full): the IC50 in series [1] turned out to be 210 nM. The CC50 at 72 h in series [2] was over 50000 nM.

In the case of `CC(C)C[C@H](NC(=O)OCC(C)(C)S(=O)(=O)c1ccccc1)C(=O)N[C@H](C=O)C[C@@H]1CCNC1=O`, the IC50 was 260 nM in series [1] and 190 nM in series [3]. The cytotoxic concentration (CC50) at 72 h in series [2] is over 50000 nM.

For the molecule `CC(C)C[C@H](NC(=O)OCC(C)(C)Oc1ccccc1)C(=O)N[C@@H](C[C@@H]1CCNC1=O)C(O)S(=O)(=O)O` (stereo not given in full), the IC50 in series [1] is 20 nM; in series [3], 240 nM. In addition, the half-maximal cytotoxic concentration (CC50) at 72 h in series [2] is over 50000 nM.

Turning to `CC(C)C[C@H](NC(=O)OCC(C)(C)Sc1ccccc1)C(=O)N[C@@H](C[C@@H]1CCNC1=O)C(O)S(=O)(=O)O` (stereo not given in full), in series [2], the cytotoxic concentration (CC50) at 72 h was over 50000 nM. In the series with SARS-CoV-2, the EC50 stood at 10 nM. For the same molecule, in series [4], the selectivity ratio was determined as 3330. The same molecule yielded an IC50 in series [3] of 90 nM.

Turning to `CC(C)C[C@H](NC(=O)OCC(C)(C)Oc1ccccc1)C(=O)N[C@H](C=O)C[C@@H]1CCNC1=O`, the IC50 in series [1] was 40 nM; in series [3], 310 nM. The 50% cytotoxic concentration (CC50) at 72 h in series [2] is over 50000 nM.

Regarding `CC(C)C[C@H](NC(=O)OCC(C)(C)S(=O)(=O)c1ccccc1)C(=O)N[C@@H](C[C@@H]1CCNC1=O)C(O)S(=O)(=O)O` (stereo not given in full), the values for the half-inhibitory concentration (IC50) in series [1] and in series [3] were 280 nM and 200 nM, respectively. For the same molecule, the CC50 at 72 h in series [2] is over 50000 nM.

As for `[2H]C([2H])(OC(=O)N[C@@H](CC(C)C)C(=O)N[C@H](C=O)C[C@@H]1CCNC1=O)C(C)(C)Oc1cccc(Cl)c1`, the half-maximal inhibitory concentration (IC50) in series [1] was 40 nM; in series [3] it was 300 nM. In addition, in series [2], the half-maximal cytotoxic concentration (CC50) at 72 h is over 50000 nM.

As to `[2H]C([2H])(OC(=O)N[C@@H](CC(C)C)C(=O)N[C@@H](C[C@@H]1CCNC1=O)C(O)S(=O)(=O)[O-])C(C)(C)Oc1ccc(Cl)cc1.[Na+]` (stereo not given in full), the figures for the half-maximal inhibitory concentration (IC50) in series [1] and in series [3] were 20 nM and 170 nM, respectively. Moreover, in series [2], the CC50 at 72 h was over 50000 nM. Also, in the series with SARS-CoV-2, the concentration for a half-maximal effect (EC50) amounted to 12 nM. The selectivity ratio in series [4] came out at 3330.

Regarding `CC(C)C[C@H](NC(=O)OCC(C)(C)Oc1ccc(F)cc1)C(=O)N[C@@H](C[C@@H]1CCNC1=O)C(O)S(=O)(=O)O` (stereo not given in full), the IC50 in series [1] is 40 nM; in series [3], 230 nM. The CC50 at 72 h in series [2] is over 50000 nM.

As for `CC(C)C[C@H](NC(=O)OCC(C)(C)Sc1ccccc1)C(=O)N[C@@H](C[C@@H]1CCNC1=O)C(O)(C(=O)NC1CC1)S(=O)(=O)O` (stereo not given in full), the IC50 in series [1] was found to be 180 nM; in series [3], 450 nM. Further, the CC50 at 72 h in series [2] was over 50000 nM. The EC50 in the series with SARS-CoV-2 was determined as 70 nM.

As for `CC(C)C[C@H](NC(=O)OCC(C)(C)Oc1cccc(Cl)c1)C(=O)N[C@@H](C[C@@H]1CCNC1=O)C(O)S(=O)(=O)O` (stereo not given in full), the IC50 in series [1] was found to be 20 nM; in series [3] it was 210 nM. Moreover, the CC50 at 72 h in series [2] is over 50000 nM. The EC50 with SARS-CoV-2 came out at 14 nM. For the same molecule, in series [4], the selectivity ratio is 3330.

`CC(C)C[C@H](NC(=O)OCC(C)(C)Sc1ccc(F)cc1)C(=O)N[C@@H](C[C@@H]1CCNC1=O)C(O)S(=O)(=O)O` (stereo not given in full): the values for the concentration for half-maximal inhibition (IC50) in series [1] and in series [3] were 150 nM and 270 nM, respectively. Besides, the 50% cytotoxic concentration (CC50) at 72 h in series [2] was over 50000 nM.

For `CC(C)C[C@H](NC(=O)OCC(C)(C)Oc1cccc(F)c1)C(=O)N[C@H](C=O)C[C@@H]1CCNC1=O`, the IC50 came to 50 nM in series [1] and 200 nM in series [3]. Besides, the half-maximal cytotoxic concentration (CC50) at 72 h in series [2] was over 50000 nM.

`CC(C)C[C@H](NC(=O)OCc1ccccc1)C(=O)N[C@H](C=O)C[C@@H]1CCNC1=O` returned an IC50 in series [1] of 280 nM. Also, in series [2], the CC50 at 72 h is […]. The EC50 with SARS-CoV-2 is 31 nM.

For the molecule `[2H]C([2H])(OC(=O)N[C@@H](CC(C)C)C(=O)N[C@@H](C[C@@H]1CCNC1=O)C(O)S(=O)(=O)[O-])C(C)(C)Sc1ccccc1.[Na+]` (stereo not given in full), the IC50 in series [1] worked out at 40 nM; in series [3], 310 nM. In series [2], the cytotoxic concentration (CC50) at 72 h is over 50000 nM. For the same molecule, in the series with SARS-CoV-2, the EC50 came to 12 nM. In addition, the selectivity ratio in series [4] is 3330.

`CC(C)C[C@H](NC(=O)OCC(C)(C)Sc1ccc(F)cc1)C(=O)N[C@H](C=O)C[C@@H]1CCNC1=O`: the IC50 in series [1] was found to be 190 nM; in series [3], 170 nM. Moreover, in series [2], the half-maximal cytotoxic concentration (CC50) at 72 h was over 50000 nM.

The record behind these values is ChEMBL document CHEMBL5325428 (Eur J Med Chem, 2023).
